# From ChEMBL document CHEMBL4184255, “Formoxanthone C, isolated from Cratoxylum formosum ssp. pruniflorum, reverses anticancer drug resistance by inducing both apoptosis and autophagy in human A549 lung cancer cells” (Bioorg Med Chem Lett, 2018)
# Calls of active or inactive are those of the source. No cut-off for these calls is given here.
# Columns and labels:
# Homo sapiens [1] = species on record: Homo sapiens; test: Cytotoxicity in multidrug resistant human A549RT-eto cells assessed as reduction in cell survival at 20 ug/ml incubated for 12 hrs by MTT assay; type: functional, cell-based
# Summary of the method: (§1)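 A549RT-eto cells held at fixed 20 µg/ml and sampled at several exposure times (0, 6, 12, 24 h); survival scored.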
# [2] = Induction of cell death in multidrug resistant human A549RT-eto cells at 20 ug/ml incubated for 24 hrs in presence of HDAC4 siRNA by MTT assay; type: functional
# Summary of the method: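 A549RT-eto cells transfected with control or HDAC4 siRNA (100 nM), then exposed to XanX 20 µg/ml for 24 h. Morphology checked by light microscope. Viability by MTT assay as percentage relative viability, mean of three experiments.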
# [3] = Induction of cell death in multidrug resistant human A549RT-eto cells assessed as cell survival at 20 ug/ml incubated for 24 hrs in absence of pan-caspase inhibitor Z-VAD by light microscopy; type: functional; details: read-out: Survival
# Summary of the method: (§2)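 Etoposide-resistant A549RT-eto cells exposed for 24 h to XanX 20 µg/ml, pan-caspase inhibitor Z-VAD 20 µM, or both combined. Morphology inspected by light microscope. Viability read by MTT assay as percentage relative to control. Values are the mean of at least three experiments.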
# Homo sapiens [4] = species on record: Homo sapiens; test: Cytotoxicity in multidrug resistant human A549RT-eto cells assessed as reduction in cell survival at; type: functional, cell-based
# Homo sapiens [5] = species on record: Homo sapiens; test: Induction of autophagy in multidrug resistant human A549RT-eto cells assessed as increase in beclin-1 protein level at 20 ug/ml incubated for 24 hrs in presence of pan-caspase inhibitor Z-VAD by immunoblot; type: functional
# Summary of the method: (§3)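 A549RT-eto cells given 20 µg/ml alone, Z-VAD (20 µM) alone, or both for 24 h; MTT viability, mean of at least three experiments; lysates on 12% SDS-PAGE immunoblotted for cleaved PARP, beclin-1, LC3B and Atg5.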
# Homo sapiens [6] = species on record: Homo sapiens; test: Reduction in HDAC4 protein expression in multidrug resistant human A549RT-eto cells at 20 ug/ml incubated for 24 hrs by immunoblot; type: functional
# Summary of the method: (§4)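 A549 and A549RT-eto cells treated with 20 µg/ml for 24 h; lysates resolved on 8% SDS-PAGE; immunoblot for HDAC4, P-gp and PARP cleavage.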
# Homo sapiens [7] = species on record: Homo sapiens; test: Induction of autophagy in multidrug resistant human A549RT-eto cells assessed as increase in beclin-1 protein level at 20 ug/ml incubated for 24 hrs by immunoblot; type: functional
# Homo sapiens [8] = species on record: Homo sapiens; test: Induction of autophagy in multidrug resistant human A549RT-eto cells assessed as increase in LC3-I to LC3-II conversion at 20 ug/ml incubated for 24 hrs in presence of HDAC4 siRNA by immunoblot; type: functional
# Summary of the method: (§5)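 A549RT-eto cells transfected with control or HDAC4 siRNA (100 nM), then 20 µg/ml for 24 h; MTT viability, mean of three experiments; lysates on 12% SDS-PAGE immunoblotted for HDAC4, beclin-1 and LC3-I cleavage.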
# Homo sapiens [9] = species on record: Homo sapiens; test: Induction of autophagy in multidrug resistant human A549RT-eto cells assessed as increase in LC3-I to LC3-II conversion at 20 ug/ml incubated for 24 hrs by immunoblot; type: functional
# Homo sapiens [10] = species on record: Homo sapiens; test: Induction of autophagy in multidrug resistant human A549RT-eto cells assessed as increase in LC3-I to LC3-II conversion at 7.5 to 20 ug/ml incubated for 12 hrs by immunoblot
# Homo sapiens [11] = species on record: Homo sapiens; test: Induction of autophagy in multidrug resistant human A549RT-eto cells assessed as increase in LC3-I to LC3-II conversion at 20 ug/ml incubated for 24 hrs in presence of pan-caspase inhibitor Z-VAD by immunoblot; type: functional; summary of the method: as §3
# Homo sapiens [12] = species on record: Homo sapiens; test: Induction of autophagy in multidrug resistant human A549RT-eto cells assessed as reduction in mTOR phosphorylation at 7.5 to 20 ug/ml incubated for 12 hrs by immunoblot
# [13] = Induction of cell death in multidrug resistant human A549RT-eto cells assessed as cell survival at 20 ug/ml incubated for 24 hrs in absence of pan-caspase inhibitor Z-VAD by MTT assay; type: functional; details: read-out: Survival; summary of the method: as §2
# Homo sapiens [14] = species on record: Homo sapiens; test: Induction of cell death in multidrug resistant human A549RT-eto cells incubated for 72 hrs by light microscopy; type: functional
# Summary of the method: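 A549RT-eto cells given 0, 1.56, 3.13, 6.25, 12.5 or 25 µg/ml for 72 h; morphology and viability judged under light microscope.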
# [15] = Induction of cell death in multidrug resistant human A549RT-eto cells assessed as cell survival at 20 ug/ml incubated for 24 hrs in presence of pan-caspase inhibitor Z-VAD by MTT assay (reference value: 30%); type: functional; details: read-out: Survival; summary of the method: as §2
# Homo sapiens [16] = species on record: Homo sapiens; test: Induction of apoptosis in multidrug resistant human A549RT-eto cells assessed as reduction in pro-caspse-9 protein expression at 10 to 20 ug/ml incubated for 12 hrs by Western blot method; type: functional
# Homo sapiens [17] = species on record: Homo sapiens; test: Induction of cell death in multidrug resistant human A549RT-eto cells at 20 ug/ml incubated for 24 hrs in presence of beclin-1 siRNA by light microscopy; type: functional
# Summary of the method: (§6)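 A549RT-eto cells transfected with control or beclin-1 siRNA (100 nM), then given 0 or 20 µg/ml for 24 h; viability by light microscopy and MTT as percent relative viability, mean of three experiments; lysates on 12% SDS-PAGE immunoblotted for PARP cleavage, beclin-1 and LC3.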
# Homo sapiens [18] = species on record: Homo sapiens; test: Induction of apoptosis in multidrug resistant human A549RT-eto cells assessed as increase in PARP cleavage at 20 ug/ml incubated for 24 hrs in presence of pan-caspase inhibitor Z-VAD by Western blot method; type: functional; summary of the method: as §3
# A549 = test: Cytotoxicity in human A549 cells incubated for 72 hrs by MTT assay; type: functional, cell-based; details: A549, 72 h
# Summary of the method: (§7)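 Parental A549 and etoposide-resistant A549RT-eto cells exposed 72 h to two-fold serial dilutions, 25 to 1.56 µg/ml; viability by MTT; IC50 derived from dose-response; mean of triplicates with standard deviation.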
# Homo sapiens [19] = species on record: Homo sapiens; test: Induction of apoptosis in multidrug resistant human A549RT-eto cells assessed as increase in PARP cleavage at 10 to 20 ug/ml incubated for 12 hrs by Western blot method; type: functional
# Summary of the method: (§8)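 A549RT-eto cells treated at 10 and 20 µg/ml, lysed at 12 h; lysates resolved on 12% SDS-PAGE; immunoblot for pro-caspase 8 and PARP cleavage.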
# Homo sapiens [20] = species on record: Homo sapiens; test: Induction of apoptosis in multidrug resistant human A549RT-eto cells assessed as increase in PARP cleavage at 20 ug/ml incubated for 24 hrs in presence of HDAC4 siRNA by Western blot method; type: functional
# Homo sapiens [21] = species on record: Homo sapiens; test: Reduction in P-gp protein expression in multidrug resistant human A549RT-eto cells at 20 ug/ml incubated for 24 hrs by immunoblot; type: functional; summary of the method: as §4
# Homo sapiens [22] = species on record: Homo sapiens; test: Cytotoxicity in multidrug resistant human A549RT-eto cells assessed as reduction in cell survival at 20 ug/ml incubated for 24 hrs by MTT assay; type: functional, cell-based; summary of the method: as §1
# [23] = Induction of cell death in multidrug resistant human A549RT-eto cells at 20 ug/ml incubated for 24 hrs by MTT assay; type: functional
# Homo sapiens [24] = species on record: Homo sapiens; test: Induction of autophagy in multidrug resistant human A549RT-eto cells assessed as increase in LC3-I to LC3-II conversion at 20 ug/ml incubated for 24 hrs in presence of beclin-1 siRNA by immunoblot; type: functional; summary of the method: as §6
# Homo sapiens [25] = species on record: Homo sapiens; test: Induction of autophagy in multidrug resistant human A549RT-eto cells assessed as increase in vacuoles formation at 7.5 to 20 ug/ml by light microscopy
# Homo sapiens [26] = species on record: Homo sapiens; test: Induction of autophagy in multidrug resistant human A549RT-eto cells assessed as increase in beclin-1 protein level at 7.5 to 20 ug/ml incubated for 12 hrs by immunoblot
# Homo sapiens [27] = species on record: Homo sapiens; test: Induction of autophagy in multidrug resistant human A549RT-eto cells assessed as increase in beclin-1 protein level at 20 ug/ml incubated for 24 hrs in presence of HDAC4 siRNA by immunoblot; type: functional; summary of the method: as §5
# Homo sapiens [28] = species on record: Homo sapiens; test: Induction of apoptosis in multidrug resistant human A549RT-eto cells assessed as reduction in pro-caspse-8 protein expression at 10 to 20 ug/ml incubated for 12 hrs by Western blot method; type: functional; summary of the method: as §8
# Homo sapiens [29] = species on record: Homo sapiens; test: Induction of autophagy in multidrug resistant human A549RT-eto cells assessed as increase in GFP-LC3-II puncta at 7.5 to 20 ug/ml incubated for 24 hrs by fluorescence microscopy; type: functional
# Homo sapiens [30] = species on record: Homo sapiens; test: Induction of apoptosis in multidrug resistant human A549RT-eto cells assessed as increase in PARP cleavage at 20 ug/ml incubated for 24 hrs in presence of beclin-1 siRNA by Western blot method; type: functional; summary of the method: as §6
# Homo sapiens [31] = species on record: Homo sapiens; test: Induction of cell death in multidrug resistant human A549RT-eto cells at 20 ug/ml incubated for 24 hrs in presence of beclin-1 siRNA by MTT assay; type: functional; summary of the method: as §6
# Homo sapiens [32] = species on record: Homo sapiens; test: Induction of cell death in multidrug resistant human A549RT-eto cells incubated for 72 hrs by MTT assay; type: functional; summary of the method: as §7
# [33] = Cytotoxicity in multidrug resistant human A549RT-eto cells incubated for 72 hrs by MTT assay; type: functional, cell-based; summary of the method: as §7
# [34] = Induction of cell death in multidrug resistant human A549RT-eto cells assessed as cell survival at 20 ug/ml incubated for 24 hrs in presence of pan-caspase inhibitor Z-VAD by light microscopy (reference value: 30%); type: functional; details: read-out: Survival; summary of the method: as §2
smiles,measurement,setting,value
CC(C)=CCc1c2c(c3oc4c(O)c(O)ccc4c(=O)c3c1O)C(C)(C)C(C)O2 (stereo not given),Activity,Homo sapiens [1],inactive
same,Activity,[2],80%
same,viability at 20 µg/mL,[3],30%
same,Activity,Homo sapiens [4],inactive
same,Activity,Homo sapiens [5],Active
same,Activity,Homo sapiens [6],Active
same,Activity,Homo sapiens [7],Active
same,Activity,Homo sapiens [8],Active
same,Activity,Homo sapiens [9],Active
same,Activity,Homo sapiens [10],Active
same,Activity,Homo sapiens [11],Active
same,Activity,Homo sapiens [12],Active
same,viability at 20 µg/mL,[13],30%
same,Activity,Homo sapiens [14],Dose-dependent effect
same,viability at 20 µg/mL,[15],85%
same,Activity,Homo sapiens [16],Active
same,Activity,Homo sapiens [17],inactive
same,Activity,Homo sapiens [18],inactive
same,IC50,A549,2.56 µg/mL
same,Activity,Homo sapiens [19],Active
same,Activity,Homo sapiens [20],Active
same,Activity,Homo sapiens [21],Active
same,Activity,Homo sapiens [22],Active
same,Activity,[23],60%
same,Activity,Homo sapiens [24],inactive
same,Activity,Homo sapiens [25],Active
same,Activity,Homo sapiens [26],Active
same,Activity,Homo sapiens [27],Active
same,Activity,Homo sapiens [28],Active
same,Activity,Homo sapiens [29],Active
same,Activity,Homo sapiens [30],Active
same,Activity,Homo sapiens [31],inactive
same,Activity,Homo sapiens [32],Dose-dependent effect
same,IC50,[33],4.65 µg/mL
same,viability at 20 µg/mL,[34],85%
